Laboratory results published in ChEMBL document CHEMBL1133586, “The cyclohexene ring system as a furanose mimic: synthesis and antiviral activity of both enantiomers of cyclohexenylguanine” (2000).
In brackets after ≈: the same amount, converted by molar mass. Several values for one entry are separate records, joined by “and”; a condition that tells them apart may be missing. Equal entries are not always repeated.

Assays:
HeLa = assay: Cytotoxicity concentration required to microscopically detectable alteration of cell morphology in HeLa; format: functional, Homo sapiens
Method in brief: (§1)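 Cytotoxicity was scored as the minimum concentration giving a microscopically detectable change in normal cell morphology of E6SM, HeLa or Vero cell cultures.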

Cytomegalovirus [1] = assay: Minimum inhibitory concentration was determined against CMV (Davis) in HEL cell; format: functional; details: Human betaherpesvirus 5
Method in brief: (§2)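 HEL cell cultures were infected with 20 PFU of virus and incubated with varying compound concentrations. The value is the concentration reducing virus plaque formation by 50%, as the mean of two independent determinations.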

[2] = Minimum inhibitory concentration was determined against HSV-2 (Lyons) in E6SM cell culture; format: functional, herpes simplex virus
Method in brief: (§3)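 Confluent E6SM cultures in microtiter trays were infected with 100 CCID50 of virus. After 1 h adsorption, residual virus was removed and cultures were incubated with varying compound concentrations. Cytopathicity was read once virus controls reached completion. The value is the concentration reducing virus-induced cytopathogenicity by 50%, as the mean of two independent determinations.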

HEL [3] = assay: Cytotoxicity concentration required to inhibit the cell growth by 50% in HEL; format: functional, Homo sapiens
Method in brief: (§4)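 In HEL cells, cytotoxicity was measured as inhibition of normal cell growth, and the value is the concentration reducing cell growth by 50%.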

Cytomegalovirus [4] = assay: Minimum inhibitory concentration was determined in CMV (AD169) in HEL cell; format: functional; details: Human betaherpesvirus 5; method in brief: as §2
Human alphaherpesvirus 1 [5] = assay: (§5) Minimum inhibitory concentration was determined against HSV-1 (McIntyre) in E6SM cell culture; format: functional, herpes simplex virus; method in brief: as §3
Human alphaherpesvirus 3 [6] = assay: (§6) Minimum inhibitory concentration was determined against VZV (YS) in HEL cells; format: functional; method in brief: as §2
[7] = Selectivity index was determined against HSV-1 (TK-/TK+VMW1837) in E6SM cell culture; format: functional
[8] = Selectivity index was determined againstHSV-2 (196) in E6SM cell culture; format: functional
[9] = Selectivity index was determined in HSV-1 (KOS) in E6SM cell culture; format: functional
[10] = Selectivity index was determined against VZV (YS) in HEL cells; format: functional
[11] = Minimum inhibitory concentration was determined against HSV-2 (G) in E6SM cell culture; format: functional, herpes simplex virus; method in brief: as §3
Human alphaherpesvirus 1 [12] = assay: Minimum inhibitory concentration was determined against HSV-1 (F) in E6SM cell culture; format: functional, herpes simplex virus; method in brief: as §3
Human alphaherpesvirus 3 [13] = assay: (§7) Minimum inhibitory concentration was determined against VZV (OKA) in HEL cells; format: functional; method in brief: as §2
Human alphaherpesvirus 3 [14] = assay: (§8) Minimum inhibitory concentration was determined against VZV (TK-YS/R) in HEL cells; format: functional; method in brief: as §2
HEL [15] = assay: Cytotoxicity concentration required to reduce cell growth by 50% in HEL; format: functional, Homo sapiens; method in brief: as §4
[16] = Minimum inhibitory concentration was determined against HSV-1 (TK-/TK+VMW1837) in E6SM cell culture; format: functional, herpes simplex virus; method in brief: as §3
Cytomegalovirus [17] = assay: Minimum inhibitory concentration was determined against CMV (AD 169) in HEL cells; format: functional; details: Human betaherpesvirus 5; method in brief: as §2
Human alphaherpesvirus 3 [18] = assay: (§9) Minimum inhibitory concentration was determined against VZV (TK-07/1) in HEL cells; format: functional; method in brief: as §2
[19] = Selectivity index was determined against HSV-2 (Lyons) in E6SM cell culture; format: functional
[20] = Selectivity index was determined against CMV (AD 169) in HEL cells; format: functional
[21] = Selectivity index was determined against CMV (Davis) in HEL cells; format: functional
[22] = Selectivity index was determined against VZV (OKA) in HEL cells; format: functional
[23] = Selectivity index was determined against VZV (TK-YS/R) in HEL cells; format: functional
[24] = Selectivity index was determined against HSV-1 (F) in E6SM cell culture; format: functional
[25] = Minimum inhibitory concentration was determined against HSV-2 (196) in E6SM cell culture; format: functional, herpes simplex virus; method in brief: as §3
Cytomegalovirus [26] = assay: Minimum inhibitory concentration was determined in CMV (Davis) in HEL cell; format: functional; details: Human betaherpesvirus 5; method in brief: as §2
Human alphaherpesvirus 3 [27] = assay: as §8; format: functional; method in brief: as §2; remark: listed apart in the source
[28] = Minimum inhibitory concentration was determined against HSV-1 (KOS) in E6SM cell culture; format: functional, herpes simplex virus; method in brief: as §3
[29] = as §6; details: Human alphaherpesvirus 1
[30] = as §5; format: functional, herpes simplex virus; details: Human alphaherpesvirus 1; method in brief: as §3
[31] = Minimum inhibitory concentration was determined against HSV-1 (TK-KOS ACV) in E6SM cell culture; format: functional, herpes simplex virus; details: Human alphaherpesvirus 1; method in brief: as §3
Human alphaherpesvirus 3 [32] = assay: as §8
Vero = assay: Cytotoxicity concentration required to microscopically detectable alteration of cell morphology in Vero; format: functional, Chlorocebus sabaeus; method in brief: as §1
Human alphaherpesvirus 3 [33] = assay: as §9
Human alphaherpesvirus 3 [34] = assay: as §7
Human alphaherpesvirus 2 = assay: Minimum inhibitory concentration was determined against HSV-2 (G) in E6SM cell culture
E6SM = assay: Cytotoxicity concentration required to microscopically detectable alteration of cell morphology in E6SM; format: functional, Homo sapiens; method in brief: as §1
HEL [35] = assay: Cytotoxicity concentration required to microscopically detectable alteration of cell morphology HEL; format: functional, Homo sapiens
[36] = Minimum inhibitory concentration was determined against HSV-2 (G) in E6SM cell culture; details: Human alphaherpesvirus 2
Cytomegalovirus [37] = assay: Minimum inhibitory concentration was determined against CMV(Davis) in E6SM cell culture; format: functional; details: Human betaherpesvirus 5; method in brief: as §3
Cytomegalovirus [38] = assay: Minimum inhibitory concentration was determined against CMV(AD169) in E6SM cell culture; format: functional; details: Human betaherpesvirus 5; method in brief: as §3
Human alphaherpesvirus 1 [39] = assay: Minimum inhibitory concentration was determined against HSV-1 (TK-/TK+VMW1837) in E6SM cell culture
Human alphaherpesvirus 1 [40] = assay: Minimum inhibitory concentration was determined against HSV-1 (G) in E6SM cell culture; format: functional, herpes simplex virus; method in brief: as §3
[41] = Human alphaherpesvirus 1, read-out: MIC
[42] = Human alphaherpesvirus 3, read-out: MIC

Which results are given for Nc1nc(O)c2ncn(C3C=CC(CO)C(O)C3)c2n1 (stereo not drawn)?
Cytotoxicity (HeLa): 400 µg/mL; MIC (Cytomegalovirus [1]): 1.7 µg/mL (≈ 6.13 µM); MIC [2]: 0.07 µg/mL (≈ 0.252 µM); Cytotoxicity (HEL [3]): > 20 µg/mL; MIC (Cytomegalovirus [4]): 0.6 µg/mL (≈ 2.16 µM); MIC (Human alphaherpesvirus 1 [5]): 0.004 µg/mL (≈ 0.0144 µM); MIC (Human alphaherpesvirus 1 [5]; [41]): 0.004 µg/mL (≈ 0.0144 µM); MIC (Human alphaherpesvirus 3 [6]): 1.2 µg/mL and 0.49 µg/mL; Selectivity index [7]: >1.6 and >4; Selectivity index [8]: > 160; Selectivity index [9]: > 5000; Selectivity index [10]: >16 and >40; MIC [11]: 0.05 µg/mL (≈ 0.18 µM); MIC [11, 41]: 0.07 µg/mL (≈ 0.252 µM); MIC (Human alphaherpesvirus 1 [12]): 0.002 µg/mL (≈ 0.00721 µM); MIC (Human alphaherpesvirus 1 [12]; [41]): 0.003 µg/mL (≈ 0.0108 µM); MIC (Human alphaherpesvirus 3 [13]): 1.9 µg/mL and 0.64 µg/mL; MIC (Human alphaherpesvirus 3 [14]): 6.8 µg/mL (≈ 24.5 µM); Cytotoxicity (HEL [15]): > 20 µg/mL; MIC [16]: 0.01 µg/mL (≈ 0.0361 µM); MIC [16, 41]: 0.01 µg/mL (≈ 0.0361 µM); MIC (Cytomegalovirus [17]): 1.5 µg/mL (≈ 5.41 µM); MIC (Human alphaherpesvirus 3 [18]): 5.8 µg/mL and 2.1 µg/mL; Selectivity index [19]: >2.2 and >5; Selectivity index [20]: >13 and >30; Selectivity index [21]: >12 and >25; Selectivity index [22]: >10 and >30; Selectivity index [23]: >3 and >7; Selectivity index [24]: >5 and >2; MIC [25]: 0.07 µg/mL (≈ 0.252 µM); MIC [25, 41]: 0.1 µg/mL (≈ 0.361 µM); MIC (Cytomegalovirus [26]): 0.8 µg/mL (≈ 2.89 µM); MIC (Human alphaherpesvirus 3 [27]): 2.8 µg/mL (≈ 10.1 µM); MIC [28]: 0.002 µg/mL (≈ 0.00721 µM); MIC [28, 41]: 0.003 µg/mL (≈ 0.0108 µM)

Which results are given for Nc1nc2c(ncn2COCCO)c(=O)[nH]1 [ACYCLOVIR]?
MIC [29]: 1.1 µg/mL (≈ 4.88 µM); MIC [2]: 0.02 µg/mL (≈ 0.0888 µM); MIC [30]: 0.005 µg/mL (≈ 0.0222 µM); MIC [31]: 9.6 µg/mL (≈ 42.6 µM); MIC (Human alphaherpesvirus 3 [32]): 28 µg/mL (≈ 124 µM); Cytotoxicity (Vero): > 400 µg/mL; MIC (Human alphaherpesvirus 1 [12]; [41]): 0.003 µg/mL (≈ 0.0133 µM); MIC ([16]; Human alphaherpesvirus 1): 0.07 µg/mL (≈ 0.311 µM); MIC (Human alphaherpesvirus 3 [33]): 13 µg/mL (≈ 57.7 µM); MIC (Human alphaherpesvirus 3 [34]): 0.8 µg/mL (≈ 3.55 µM); MIC (Human alphaherpesvirus 2): 0.02 µg/mL (≈ 0.0888 µM); Cytotoxicity (E6SM): > 50 µg/mL; MIC ([25]; Human alphaherpesvirus 2): 0.02 µg/mL (≈ 0.0888 µM); MIC [28, 41]: 0.01 µg/mL (≈ 0.0444 µM)

Which Cytotoxicity (HeLa) does the source give for O=c1[nH]c(=O)n([C@H]2C[C@H](O)[C@@H](CO)O2)cc1/C=C/Br [BRIVUDINE] here?
The Cytotoxicity was > 400 µg/mL.

And the MIC [2]?
Its MIC is > 80 µg/mL.

And the Cytotoxicity (HEL [35])?
Its Cytotoxicity is > 200 µg/mL.

What about the MIC (Human alphaherpesvirus 1 [5]; [41]) of the same molecule?
Its MIC is 0.001 µg/mL (≈ 0.003 µM).

And the MIC (Human alphaherpesvirus 3 [6]; [42])?
The MIC was 0.03 µg/mL (≈ 0.0901 µM).

And the MIC [31]?
The MIC was > 80 µg/mL.

What about the MIC [36] of the same molecule?
Its MIC is > 80 µg/mL.

And the Cytotoxicity (Vero)?
The Cytotoxicity was > 400 µg/mL.

What about the MIC (Human alphaherpesvirus 1 [12]; [41]) of the same molecule?
The MIC was 0.001 µg/mL (≈ 0.003 µM).

And the MIC (Human alphaherpesvirus 3 [13]; [42])?
The MIC was 0.003 µg/mL (≈ 0.00901 µM).

What about the Cytotoxicity (HEL [15]) of the same molecule?
The Cytotoxicity was > 50 µg/mL.

And the MIC [16, 41]?
The MIC was > 80 µg/mL.

And the MIC (Human alphaherpesvirus 3 [18]; [42])?
Its MIC is > 20 µg/mL.

What about the Cytotoxicity (E6SM) of the same molecule?
The Cytotoxicity was > 400 µg/mL.

What about the MIC [25, 41] of the same molecule?
The MIC was > 80 µg/mL.

And the MIC (Human alphaherpesvirus 3 [27])?
The MIC was > 50 µg/mL.

And the MIC [28, 41]?
Its MIC is 0.001 µg/mL (≈ 0.003 µM).

With Nc1ccn(C[C@@H](CO)OCP(=O)(O)O)c(=O)n1.O.O [CIDOFOVIR] as the molecule, how does the Cytotoxicity (HEL [35]) read?
The Cytotoxicity was > 50 µg/mL.

What about the MIC (Cytomegalovirus [37]) of the same molecule?
Its MIC is 0.2 µg/mL.

And the MIC (Cytomegalovirus [38])?
The MIC was 0.08 µg/mL.

What about the Cytotoxicity (E6SM) of the same molecule?
Its Cytotoxicity is > 50 µg/mL.

With Nc1nc2c(ncn2COC(CO)CO)c(=O)[nH]1 [GANCICLOVIR] as the molecule, how does the MIC [2] read?
The MIC was 0.001 µg/mL (≈ 0.00392 µM).

What about the MIC (Human alphaherpesvirus 1 [39]) of the same molecule?
The MIC was 0.01 µg/mL (≈ 0.0392 µM).

And the Cytotoxicity (HEL [35])?
The Cytotoxicity was > 50 µg/mL.

And the MIC [30]?
The MIC was 0.001 µg/mL (≈ 0.00392 µM).

What about the MIC (Human alphaherpesvirus 1 [40]) of the same molecule?
Its MIC is 0.002 µg/mL (≈ 0.00784 µM).

What about the MIC [31] of the same molecule?
Its MIC is 0.48 µg/mL (≈ 1.88 µM).

And the MIC (Cytomegalovirus [37])?
Its MIC is 0.8 µg/mL (≈ 3.13 µM).

And the Cytotoxicity (Vero)?
The Cytotoxicity was > 100 µg/mL.

And the MIC (Human alphaherpesvirus 1 [12]; [41])?
Its MIC is 0.001 µg/mL (≈ 0.00392 µM).

What about the MIC (Cytomegalovirus [38]) of the same molecule?
The MIC was 0.6 µg/mL (≈ 2.35 µM).

And the Cytotoxicity (E6SM)?
Its Cytotoxicity is > 50 µg/mL.

And the MIC ([25]; Human alphaherpesvirus 2)?
Its MIC is 0.001 µg/mL (≈ 0.00392 µM).

What about the MIC [28, 41] of the same molecule?
The MIC was 0.001 µg/mL (≈ 0.00392 µM).
